Assay results published in BindingDB's records for doi:10.1021/jm030565g (Glaxosmithkline, 2004).

Tests used:
[1] = Effective concentration for lipogenesis induced by retinoid X receptor alpha in C3H10T1/2 clone 8 fibroblast cells
[2] = Effective concentration for retinoic acid receptor alpha induced lipogenesis in C3H10T1/2 clone 8 fibroblast cells
[3] = Effective concentration for lipogenesis induced by retinoid X receptor alpha in C3H10T1/2 clone 8 fibroblast cells; Partial agonist
[4] = Inhibitory concentration for lipogenesis induced by retinoic acid receptor alpha in C3H10T1/2 clone 8 fibroblast cells
[5] = molecular target: T1, Retinoic acid receptor RXR-alpha (Homo sapiens, UniProt P19793); assay: Effective concentration for lipogenesis induced by retinoid X receptor alpha in C3H10T1/2 clone 8 fibroblast cells
T1 sequence (P19793 whole entry): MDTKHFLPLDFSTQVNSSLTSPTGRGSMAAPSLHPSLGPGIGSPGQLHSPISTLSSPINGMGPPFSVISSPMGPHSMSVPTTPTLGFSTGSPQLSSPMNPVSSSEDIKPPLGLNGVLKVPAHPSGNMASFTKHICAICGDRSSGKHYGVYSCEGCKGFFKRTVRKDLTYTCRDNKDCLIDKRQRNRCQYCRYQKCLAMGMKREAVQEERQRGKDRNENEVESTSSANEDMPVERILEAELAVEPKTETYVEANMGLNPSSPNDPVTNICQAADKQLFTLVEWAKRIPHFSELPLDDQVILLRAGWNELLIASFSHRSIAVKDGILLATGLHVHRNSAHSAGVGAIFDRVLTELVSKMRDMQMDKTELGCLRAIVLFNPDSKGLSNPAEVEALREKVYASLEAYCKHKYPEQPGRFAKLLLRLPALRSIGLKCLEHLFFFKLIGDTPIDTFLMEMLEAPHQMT
In short: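 Lipogenesis measured in C3H10T1/2 clone 8 fibroblasts as triglyceride accumulation, used as a surrogate marker of RXR activity.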

Structure (SMILES)	EC50 [1]	EC50 [2]	further results
Cc1oc(/C=C/C(=O)O)cc1Cc1ccc2c(c1)C(C)(C)CCC2(C)C [(E)-3-[5-Methyl-4-(5,5,8,8-tetramethyl-5,6,7,8-tetrahydro-naphthalen-2-ylmethyl)-furan-2-yl]-acrylic acid]	1000 nM	> 1000 nM	
CC1(C)CCC(C)(C)c2cc(Cc3coc(/C=C/C(=O)O)c3)ccc21 [(E)-3-[4-(5,5,8,8-Tetramethyl-5,6,7,8-tetrahydro-naphthalen-2-ylmethyl)-furan-2-yl]-acrylic acid]		57 nM	
CCCOc1cc2c(cc1C1CCCc3oc(/C=C/C(=O)O)cc31)C(C)(C)CCC2(C)C (stereo unspecified) [(E)-3-[4-(5,5,8,8-Tetramethyl-3-propoxy-5,6,7,8-tetrahydro-naphthalen-2-yl)-4,5,6,7-tetrahydro-benzofuran-2-yl]-acrylic acid]			EC50 [3]: 40 nM; IC50 [4]: > 1000 nM
Cc1cc2c(cc1C1CCCc3oc(/C=C/C(=O)O)cc31)C(C)(C)CCC2(C)C (stereo unspecified) [(E)-3-[4-(3,5,5,8,8-Pentamethyl-5,6,7,8-tetrahydro-naphthalen-2-yl)-4,5,6,7-tetrahydro-benzofuran-2-yl]-acrylic acid]	3000 nM		
COc1cc2c(cc1C1CCCc3oc(/C=C/C(=O)O)cc31)C(C)(C)CCC2(C)C (stereo unspecified) [(E)-3-[4-(3-Methoxy-5,5,8,8-tetramethyl-5,6,7,8-tetrahydro-naphthalen-2-yl)-4,5,6,7-tetrahydro-benzofuran-2-yl]-acrylic acid]			EC50 [3]: 123 nM

Now from value to compound, other results behind:

EC50 [1]	EC50 [2]	Structure (SMILES)	further results
22 nM	> 10000 nM	CN1Cc2oc(/C=C/C(=O)O)cc2C(c2ccc3c(c2)C(C)(C)CCC3(C)C)C1 (stereo unspecified)	
72 nM		CC1(C)CCC(C)(C)c2cc(C3CCCc4sc(/C=C/C(=O)O)cc43)ccc21 (stereo unspecified) [(E)-3-[4-(5,5,8,8-Tetramethyl-5,6,7,8-tetrahydro-naphthalen-2-yl)-4,5,6,7-tetrahydro-benzo[b]thiophen-2-yl]-acrylic acid]	
749 nM	> 10000 nM	CC1(C)CCC(C)(C)c2cc(C3CCCc4oc(/C=C/C(=O)O)nc43)ccc21 (stereo unspecified) [(E)-3-[4-(5,5,8,8-Tetramethyl-5,6,7,8-tetrahydro-naphthalen-2-yl)-4,5,6,7-tetrahydro-benzooxazol-2-yl]-acrylic acid]	
10 nM		C/C(=C\C(=O)O)c1cc2c(o1)CCCC2c1ccc2c(c1)C(C)(C)CCC2(C)C (stereo unspecified)	
5 nM		CC1(C)CCC(C)(C)c2cc(C3CCCc4oc(C=C5SC(O)=NC5=O)cc43)ccc21 (stereo unspecified) [5-[1-[4-(5,5,8,8-Tetramethyl-5,6,7,8-tetrahydro-naphthalen-2-yl)-4,5,6,7-tetrahydro-benzofuran-2-yl]-meth-(E)-ylidene]-thiazolidine-2,4-dione]	
660 nM		CC1(C)CCC(C)(C)c2cc(C3CCCc4oc(/C=C/C(=O)O)cc43)ccc21 (stereo unspecified) [(E)-3-[4-(5,5,8,8-Tetramethyl-5,6,7,8-tetrahydro-naphthalen-2-yl)-4,5,6,7-tetrahydro-benzofuran-2-yl]-acrylic acid]	EC50 [5]: 4 nM
